Measured values taken from ChEMBL document CHEMBL1629657, “In vitro antimicrobial activity of a new cephalosporin, ceftaroline, and determination of quality control ranges for MIC testing” (2009).

How the values were obtained:
Assay type in all cases: functional
Providencia stuartii = assay: Antimicrobial activity against Proteus stuartii by broth microdilution method
Method in brief: (§1)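 Clinical isolates were tested by CLSI broth microdilution in unsupplemented cation-adjusted Mueller-Hinton broth. The read-out was the MIC, reported as MIC90 (μg/ml) per species or phenotypic group. Ceftriaxone, levofloxacin and imipenem were run in parallel as comparators.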

Proteus vulgaris = assay: Antimicrobial activity against Proteus vulgaris by broth microdilution method; method in brief: as §1
Serratia marcescens = assay: Antimicrobial activity against Serratia marcescens by broth microdilution method; method in brief: as §1
Shigella sp. = assay: Antimicrobial activity against Shigella spp. by broth microdilution method; method in brief: as §1
Salmonella sp. = assay: Antimicrobial activity against Salmonella spp. by broth microdilution method; method in brief: as §1
Burkholderia cepacia = assay: Antimicrobial activity against Burkholderia cepacia by broth microdilution method; method in brief: as §1
Pseudomonas aeruginosa [1] = assay: Antimicrobial activity against Pseudomonas aeruginosa by broth microdilution method; method in brief: as §1
Pseudomonas aeruginosa [2] = assay: Antimicrobial activity against multidrug resistant Pseudomonas aeruginosa by broth microdilution method
Method in brief: (§2)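 Isolates of the stated resistance phenotype were tested by CLSI broth microdilution in unsupplemented cation-adjusted Mueller-Hinton broth. Ceftaroline was compared with ceftriaxone, levofloxacin and imipenem. Activity was expressed as MICs (MIC90 in μg/ml).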

[3] = tested on: Stenotrophomonas maltophilia; assay: Antimicrobial activity against Stenotrophomonas maltophilia by broth microdilution method; method in brief: as §1
Moraxella catarrhalis = assay: Antimicrobial activity against Moraxella catarrhalis by broth microdilution method; method in brief: as §1
Haemophilus influenzae [4] = assay: Antimicrobial activity against beta-lactamase-negative Haemophilus influenzae by broth microdilution method
Method in brief: (§3)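 CLSI broth microdilution in Haemophilus test medium (cation-adjusted Mueller-Hinton base) against clinical H. influenzae isolates of the stated phenotype. Ceftaroline was compared with ceftriaxone, levofloxacin and imipenem. Activity was expressed as MICs (MIC90 in μg/ml).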

Haemophilus influenzae [5] = assay: Antimicrobial activity against beta-lactamase-positive Haemophilus influenzae by broth microdilution method
Method in brief: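 H. influenzae isolates were tested by CLSI broth microdilution using Haemophilus test medium. The MIC was read and MIC90 (μg/ml) reported for the group. Ceftriaxone, levofloxacin and imipenem served as comparators.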

Haemophilus influenzae [6] = assay: Antimicrobial activity against beta-lactamase-negative ampicillin resistant Haemophilus influenzae by broth microdilution method; method in brief: as §3
Staphylococcus aureus [7] = assay: Antimicrobial activity against methicillin-resistant Staphylococcus aureus by broth microdilution method; method in brief: as §2
Staphylococcus aureus [8] = assay: Antimicrobial activity against methicillin-susceptible Staphylococcus aureus by broth microdilution method; method in brief: as §1
Staphylococcus aureus [9] = assay: Antimicrobial activity against vancomycin-intermediate Staphylococcus aureus by broth microdilution method; method in brief: as §1
Staphylococcus aureus [10] = assay: Antimicrobial activity against vancomycin-resistant Staphylococcus aureus by broth microdilution method; method in brief: as §2
Staphylococcus [11] = assay: Antimicrobial activity against methicillin-resistant coagulase-negative Staphylococcus by broth microdilution method; method in brief: as §2
Staphylococcus [12] = assay: Antimicrobial activity against methicillin-susceptible coagulase-negative Staphylococcus by broth microdilution method; method in brief: as §1
Enterococcus faecalis [13] = assay: Antimicrobial activity against Enterococcus faecalis by broth microdilution method; method in brief: as §1
Enterococcus faecalis [14] = assay: Antimicrobial activity against vancomycin-susceptible Enterococcus faecalis by broth microdilution method; method in brief: as §1
Enterococcus faecium [15] = assay: Antimicrobial activity against Enterococcus faecium by broth microdilution method; method in brief: as §1
Enterococcus faecium [16] = assay: Antimicrobial activity against vancomycin-susceptible Enterococcus faecium by broth microdilution method; method in brief: as §1
Corynebacterium jeikeium = assay: Antimicrobial activity against Corynebacterium jeikeium by broth microdilution method; method in brief: as §1
Listeria monocytogenes = assay: Antimicrobial activity against Listeria monocytogenes by broth microdilution method; method in brief: as §1
Streptococcus agalactiae = assay: Antimicrobial activity against Streptococcus agalactiae by broth microdilution method
Method in brief: (§4)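 Streptococcal isolates were tested by CLSI broth microdilution in cation-adjusted Mueller-Hinton broth supplemented with 3% lysed horse blood. The read-out was the MIC, with MIC90 (μg/ml) reported per group. Ceftriaxone, levofloxacin and imipenem served as comparators.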

Streptococcus pneumoniae [17] = assay: Antimicrobial activity against levofloxacin-resistant Streptococcus pneumoniae by broth microdilution method
Method in brief: (§5)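 CLSI broth microdilution in cation-adjusted Mueller-Hinton broth with 3% lysed horse blood, against streptococcal clinical isolates of the stated phenotype. Ceftaroline was compared with ceftriaxone, levofloxacin and imipenem. Activity was expressed as MICs (MIC90 in μg/ml).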

Streptococcus pneumoniae [18] = assay: Antimicrobial activity against penicillin-resistant Streptococcus pneumoniae by broth microdilution method; method in brief: as §5
Streptococcus pneumoniae [19] = assay: Antimicrobial activity against penicillin-intermediate Streptococcus pneumoniae by broth microdilution method; method in brief: as §5
Streptococcus pneumoniae [20] = assay: Antimicrobial activity against penicillin-susceptible Streptococcus pneumoniae by broth microdilution method; method in brief: as §4
Streptococcus pyogenes [21] = assay: Antimicrobial activity against macrolide-resistant Streptococcus pyogenes by broth microdilution method; method in brief: as §5
Streptococcus pyogenes [22] = assay: Antimicrobial activity against macrolide-susceptible Streptococcus pyogenes by broth microdilution method; method in brief: as §5
Streptococcus viridans = assay: Antimicrobial activity against Streptococcus viridans group clinical isolate by broth microdilution method; method in brief: as §4
Klebsiella aerogenes = assay: Antimicrobial activity against ESBL-negative Enterobacter aerogenes by broth microdilution method; method in brief: as §1
Enterobacter cloacae = assay: Antimicrobial activity against ESBL-negative Enterobacter cloacae by broth microdilution method; method in brief: as §1
Escherichia coli [23] = assay: Antimicrobial activity against ESBL-negative Escherichia coli by broth microdilution method; method in brief: as §1
Escherichia coli [24] = assay: Antimicrobial activity against ESBL-positive Escherichia coli by broth microdilution method; method in brief: as §1
Klebsiella pneumoniae [25] = assay: Antimicrobial activity against ESBL-negative Klebsiella pneumoniae by broth microdilution method; method in brief: as §1
Klebsiella pneumoniae [26] = assay: Antimicrobial activity against ESBL-positive Klebsiella pneumoniae by broth microdilution method; method in brief: as §1
Morganella morganii = assay: Antimicrobial activity against Morganella morganii by broth microdilution method; method in brief: as §1
Proteus mirabilis = assay: Antimicrobial activity against Proteus mirabilis by broth microdilution method; method in brief: as §1
Providencia rettgeri = assay: Antimicrobial activity against Proteus rettgeri by broth microdilution method; method in brief: as §1

`C[C@H]1COc2c(N3CCN(C)CC3)c(F)cc3c(=O)c(C(=O)O)cn1c23.C[C@H]1COc2c(N3CCN(C)CC3)c(F)cc3c(=O)c(C(=O)O)cn1c23.O` [LEVOFLOXACIN] was tested, and the MIC50 (Providencia stuartii) was 0.12 µg/mL, the MIC90 (Providencia stuartii) was over 32 µg/mL and the MIC50 (Proteus vulgaris) was 0.03 µg/mL. The MIC90 (Proteus vulgaris) was 0.06 µg/mL, the MIC50 (Serratia marcescens) was 0.12 µg/mL and the MIC90 (Serratia marcescens) was 0.25 µg/mL. It also gave an MIC50 (Shigella sp.) of 0.03 µg/mL, an MIC90 (Shigella sp.) of 0.06 µg/mL and an MIC (Salmonella sp.) of 0.03 µg/mL. For the same molecule, the MIC50 (Salmonella sp.) was 0.03 µg/mL, the MIC90 (Salmonella sp.) was 0.06 µg/mL and the MIC50 (Burkholderia cepacia) was 1 µg/mL. For the same molecule, the MIC90 (Burkholderia cepacia) was 32 µg/mL, the MIC50 (Pseudomonas aeruginosa [1]) was 2 µg/mL and the MIC90 (Pseudomonas aeruginosa [1]) was over 32 µg/mL. The MIC50 (Pseudomonas aeruginosa [2]) was 32 µg/mL, the MIC50 [3] was 1 µg/mL and the MIC90 [3] was 16 µg/mL. It also gave an MIC50 (Moraxella catarrhalis) of 0.03 µg/mL, an MIC90 (Moraxella catarrhalis) of 0.03 µg/mL and an MIC50 (Haemophilus influenzae [4]) of 0.03 µg/mL. It also gave an MIC90 (Haemophilus influenzae [4]) of 0.03 µg/mL, an MIC50 (Haemophilus influenzae [5]) of 0.03 µg/mL and an MIC90 (Haemophilus influenzae [5]) of 0.03 µg/mL. The MIC50 (Haemophilus influenzae [6]) was 0.03 µg/mL, the MIC90 (Haemophilus influenzae [6]) was 0.06 µg/mL and the MIC50 (Staphylococcus aureus [7]) was 8 µg/mL. For the same molecule, the MIC90 (Staphylococcus aureus [7]) was over 32 µg/mL, the MIC50 (Staphylococcus aureus [8]) was 0.25 µg/mL and the MIC90 (Staphylococcus aureus [8]) was 8 µg/mL. It also gave an MIC50 (Staphylococcus aureus [9]) of 16 µg/mL, an MIC90 (Staphylococcus aureus [9]) of 32 µg/mL and an MIC (Staphylococcus aureus [10]) of 16 µg/mL. For the same molecule, the MIC50 (Staphylococcus [11]) was 8 µg/mL, the MIC90 (Staphylococcus [11]) was over 32 µg/mL and the MIC50 (Staphylococcus [12]) was 0.25 µg/mL. It also gave an MIC90 (Staphylococcus [12]) of 16 µg/mL, an MIC50 (Enterococcus faecalis [13]) of 1 µg/mL and an MIC90 (Enterococcus faecalis [13]) of 32 µg/mL. The MIC (Enterococcus faecalis [14]) was 1 µg/mL, the MIC50 (Enterococcus faecalis [14]) was 1 µg/mL and the MIC90 (Enterococcus faecalis [14]) was over 32 µg/mL. It also gave an MIC50 (Enterococcus faecium [15]) of over 32 µg/mL, an MIC90 (Enterococcus faecium [15]) of over 32 µg/mL and an MIC50 (Enterococcus faecium [16]) of 2 µg/mL. The MIC90 (Enterococcus faecium [16]) was over 32 µg/mL, the MIC50 (Corynebacterium jeikeium) was over 32 µg/mL and the MIC90 (Corynebacterium jeikeium) was over 32 µg/mL. For the same molecule, the MIC (Listeria monocytogenes) was 1 µg/mL, the MIC50 (Listeria monocytogenes) was 1 µg/mL and the MIC90 (Listeria monocytogenes) was 1 µg/mL. For the same molecule, the MIC50 (Streptococcus agalactiae) was 1 µg/mL, the MIC90 (Streptococcus agalactiae) was 1 µg/mL and the MIC50 (Streptococcus pneumoniae [17]) was 16 µg/mL. It also gave an MIC90 (Streptococcus pneumoniae [17]) of over 32 µg/mL, an MIC50 (Streptococcus pneumoniae [18]) of 1 µg/mL and an MIC90 (Streptococcus pneumoniae [18]) of 1 µg/mL. The MIC50 (Streptococcus pneumoniae [19]) was 1 µg/mL, the MIC90 (Streptococcus pneumoniae [19]) was 1 µg/mL and the MIC50 (Streptococcus pneumoniae [20]) was 1 µg/mL. The MIC90 (Streptococcus pneumoniae [20]) was 2 µg/mL, the MIC (Streptococcus pyogenes [21]) was 0.5 µg/mL and the MIC50 (Streptococcus pyogenes [21]) was 0.5 µg/mL. The MIC90 (Streptococcus pyogenes [21]) was 0.5 µg/mL, the MIC50 (Streptococcus pyogenes [22]) was 0.5 µg/mL and the MIC90 (Streptococcus pyogenes [22]) was 2 µg/mL. The MIC50 (Streptococcus viridans) was 1 µg/mL, the MIC90 (Streptococcus viridans) was 2 µg/mL and the MIC50 (Klebsiella aerogenes) was 0.06 µg/mL. It also gave an MIC90 (Klebsiella aerogenes) of 0.5 µg/mL, an MIC50 (Enterobacter cloacae) of 0.03 µg/mL and an MIC90 (Enterobacter cloacae) of 0.06 µg/mL. The MIC50 (Escherichia coli [23]) was 0.03 µg/mL, the MIC90 (Escherichia coli [23]) was 0.25 µg/mL and the MIC50 (Escherichia coli [24]) was 0.25 µg/mL. The MIC90 (Escherichia coli [24]) was 32 µg/mL, the MIC50 (Klebsiella pneumoniae [25]) was 0.06 µg/mL and the MIC90 (Klebsiella pneumoniae [25]) was 0.5 µg/mL. For the same molecule, the MIC50 (Klebsiella pneumoniae [26]) was 0.5 µg/mL, the MIC90 (Klebsiella pneumoniae [26]) was 8 µg/mL and the MIC50 (Morganella morganii) was 0.06 µg/mL. The MIC90 (Morganella morganii) was 8 µg/mL, the MIC (Proteus mirabilis) was 0.03 µg/mL and the MIC50 (Proteus mirabilis) was 0.03 µg/mL. For the same molecule, the MIC90 (Proteus mirabilis) was 0.25 µg/mL, the MIC50 (Providencia rettgeri) was 0.12 µg/mL and the MIC90 (Providencia rettgeri) was over 32 µg/mL.
